Test results taken from article PMC5515376 (Nature, 2016).
Read-outs that look alike come from different tables or passages of the source.

Experiments:
[1] = system: major human cytochrome P450 (CYP) isoforms
[2] = system: P. berghei (ANKA) liver stage; assay: In vitro P. berghei liver-stage assay; assay type: cell-based, Plasmodium berghei; settings: P. berghei (ANKA), Liver stage
Summary of the method: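 HepG2 cells (~17,500 per well, in duplicate) were cultured 18–24 h, then the medium was exchanged and compound added. After 1 h, 4,000 P. berghei ANKA GFP–luc sporozoites per well were added, freshly dissected from A. stephensi mosquitoes. Plates were spun 10 min at 1,000 r.p.m. and incubated 48 h at 37 °C. Parasite load was read by Bright-Glo luminescence.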

P. falciparum Dd2 = assay: In vitro P. falciparum blood-stage growth inhibition assay; assay type: cell-based, Plasmodium falciparum
[3] = system: P. berghei (ANKA GFP-luc) sporozoites; assay: In vivo P. berghei causal prophylaxis assay; set-up: species or system Plasmodium berghei; settings: CD-1 mice

`COc1ccc(NC(=O)N2CCCCN3[C@H](CN(C)C)[C@H](c4ccc(C#Cc5ccccc5)cc4)[C@@H]3C2)cc1` [BRD7929] was tested, and the “Inhibition of major human CYP isoforms” value [1] was “no inhibition”, the EC50 [2] was 162 nM and the EC50 (P. falciparum Dd2; read-out: Pf, Dd2 EC50, blood stage) was 9 nM. For the same compound, the EC50 (P. falciparum Dd2; read-out: PfDd2 EC50, asexual blood-stage parasites (Dd2), SAR table) was 9 nM, the EC90 (P. falciparum Dd2; strain Dd2) was 20 nM and the “Mice developing blood-stage parasitaemia within a 30-day period” value ([3]; single dose of 5 or 25 mg kg^−1) was “none”. The “Lowest single oral dose with no recrudescence” value ([3]; P. berghei liver-stage model) was 5 mg/kg.
